# Screen size: about 340,000 compounds; about 3,000 (0.88%) were called active. The entries come from a sample that favours actives as a whole. A number with no mark means an inactive call.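 The calls were made as follows: active = inhibition above about 50% at 20 µM (limit read from the data); inactive = the rest.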
# Molecular target: Carboxy-terminal domain RNA polymerase II polypeptide A small phosphatase 1 (Homo sapiens) (UniProt Q9GZU7)
# Assay: inhibition of human SCP1 dephosphorylation activity – biochemical, colorimetric, uHTS, primary screen (AID 493091);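 also: plate controls were DMSO wells with enzyme for no effect and wells lacking enzyme for full effect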
# Settings: Recombinant Scp1, phosphopeptide, malachite green phosphate absorbance; at 20 µM; active compounds read high
# How it was run: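 Test system: SCP-1 phosphatase catalytic domain, residues 76-261; measured by: colorimetric phosphate reagent with accelerator and stabiliser, absorbance at 630 nm; timing: enzyme reaction 45 min at room temperature, colour 5 min, stabilisation 30 min; also added: Phosphorylated 17-residue peptide substrate; compound dosing: one concentration, 20 µM, with 1.0% DMSO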
# Chain of Carboxy-terminal domain RNA polymerase II polypeptide A small phosphatase 1 (Homo sapiens) (Q9GZU7 76-261 limits assumed): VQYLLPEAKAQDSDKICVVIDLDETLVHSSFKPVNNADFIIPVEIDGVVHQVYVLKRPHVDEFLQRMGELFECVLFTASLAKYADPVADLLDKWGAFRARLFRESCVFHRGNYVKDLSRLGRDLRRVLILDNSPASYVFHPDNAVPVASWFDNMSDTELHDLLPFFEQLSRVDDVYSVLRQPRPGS
row,Compound,inhibition
1,CCC(C)OC(=O)C(C)Oc1ccc(-c2ccccc2)cc1 (stereo unspecified),0.19%
2,Cc1ccc(OC(=O)c2ccccc2C(=O)OCC(F)(F)C(F)F)cc1,-9.39%
3,Cc1c(CC(=O)N2CCN(C(=O)C3COc4ccccc4O3)CC2)c(=O)oc2c(O)c(O)ccc12 (stereo unspecified),79.7% (active)
4,CCOc1ccc(NC(=O)C2CC(=O)N=C(N)S2)cc1 (stereo unspecified),-10.8%
5,c1ccc(C(c2ccccc2)N2CCN(Cc3nnnn3C3CCCCC3)CC2)cc1,5.01%
6,COc1ccccc1N(CC(=O)NC1CCCC1)C(=O)C1(C)CC(=O)N=C2C=CC(C)=CN21 (stereo unspecified),-2.31%
7,O=C(CCC1CCCN(C(=O)c2ccc(F)c(F)c2)C1)N1CCN(c2ccccn2)CC1 (stereo unspecified),-8.35%
8,COc1ccc(CN2CCC(n3nccc3NC(=O)CCCc3ccccc3)CC2)cc1C,6.87%
9,CSc1ccccc1NC(=O)C(C)N1C(=O)c2ccccc2S1(=O)=O (stereo unspecified),39.4%
10,CSc1ccc(/C=N/NC(=O)c2cccc(Cl)c2)cc1,63.9% (active)
11,CSc1ccc(C#N)cc1NC(=O)c1cccc(Cl)c1,-21.5%
12,CC(=O)c1ccc(NC(=O)CSc2nc3ccccc3c(=O)n2CCCN2CCOCC2)cc1,-7.5%
13,O=CN1CCN(C(=O)c2ccc3c(c2)OCO3)CC1,-4.58%
14,CCC(C)NC(=O)/C=C/c1ccc(S(=O)(=O)NCc2ccco2)cc1 (stereo unspecified),6.25%
15,COc1cc(SC)ccc1C(=O)N(Cc1ccccc1)c1ccccc1,-9.22%
16,O=C(NNC(=O)c1ccccc1[N+](=O)[O-])Nc1ccccc1C(F)(F)F,0.19%
17,CCCCCN1CC(O)=C(c2nc(-c3ccc(Cl)cc3)cs2)C1=N,94.9% (active)
18,CCn1c(=O)n(CC)c2cc(N3CCCC3)c(NC(=O)c3ccccc3Br)cc21,-2.26%
19,O=C(Nc1cccnc1Oc1ncnc2cc(Cl)ccc12)c1ccc(F)cc1,-6.88%
20,CC(Sc1nn(-c2ccc(Cl)cc2)c(=S)s1)C(=O)NCC1CCCO1 (stereo unspecified),-9%
21,COC(=O)CSc1ccc2nnc(CCNS(=O)(=O)c3ccc(C)cc3)n2n1,-10.5%
22,CSc1ccccc1NC(=O)c1cnc2sc(C)cn2c1=O,-3.98%
23,N=C1C(=O)OCC1c1ccccc1NC(=O)CN1CCCCC1 (stereo unspecified),-9.11%

row,Compound,inhibition
1,C=CC1=C(C(=O)O)N2C(=O)[C@@H](NC(=O)/C(=N\OCC(=O)O)c3csc(N)n3)[C@H]2SC1,71% (active)
2,CCN(CC)S(=O)(=O)c1cccc(-c2n[nH]c(=S)n2/N=C/c2ccc(C(=O)OC)cc2)c1,-7.1%
3,O=S(=O)(Nc1ccccc1Cl)c1cccc2nsnc12,67% (active)
4,N/C(=N\OC(=O)c1ccc2c(c1)OCO2)c1ccc(Br)cc1,-3.74%
5,O=C(CSc1ccc(-c2ccco2)nn1)Nc1cccc(F)c1,-4.82%
6,CCOc1cc(C2C(C(=O)OC(C)C)=C(C)NC3=C2C(=O)CCC3)cc([N+](=O)[O-])c1O (stereo unspecified),-7.32%
7,O=C(c1ccc(CS(=O)(=O)c2ccccc2)o1)N1CCN(c2ccccc2)CC1,62.1% (active)
8,Cc1cccc(-[n+]2c(-c3cccc(Br)c3)[nH]c3nc4ccccc4nc32)c1,-8.9%
9,COc1ccc(CCNS(=O)(=O)c2cn(C)nc2C)cc1,0.34%
10,CCCc1cc(=O)[nH]c(SCC(=O)Nc2ccc(C(=O)Nc3ccccc3OC)cc2)n1,-2.71%
11,CC(=O)Nc1ccc(N2C(=O)CCC2=O)cc1C,75.8% (active)
12,CC1(C)CC(CNCCC(c2ccc(F)cc2)c2ccco2)CCO1 (stereo unspecified),-5.21%
13,NC(=O)NC(=O)CSc1nc2cc([N+](=O)[O-])ccc2n1-c1cccc(C(F)(F)F)c1,62.8% (active)
14,Cc1oc2c(C)c3oc(=O)c(CC(=O)N[C@@H](CC(C)C)C(=O)N[C@@H](Cc4ccccc4)C(=O)O)c(C)c3cc2c1C,88% (active)
15,CCOc1ccc(-c2nnn(CC(=O)N3CCN(c4ccc(OC)cc4)CC3)n2)cc1OCC,-1.29%
16,O=C(c1ccc(F)cc1)N1CCCC(C(=O)N2CCCCC2)C1 (stereo unspecified),-6.52%
17,C[C@@H]1CN([C@@H](C)CO)C(=O)c2cccc(NS(=O)(=O)c3ccc(F)cc3)c2O[C@H]1CN(C)C(=O)NC1CCCCC1,-0.48%
18,CSc1nc(-c2ccco2)nn1C(=O)c1ccccc1Cl,-10.4%
19,COc1ccc(NC(=O)CN(C)C(=O)c2cc(-c3ccc(C)o3)nc3ccccc23)cc1,-3.85%
20,C=Cc1ccc(C(=O)N2CCCC(CCC(=O)N3CCN(c4ccccn4)CC3)C2)cc1 (stereo unspecified),87.9% (active)
21,CCOC(=O)c1cccc(NC(=O)c2ccc(F)cc2F)c1,-7.13%
22,Cc1cc(O)c(C2(O)C(=O)Nc3ccccc32)cc1C (stereo unspecified),2.83%
23,COc1cc2c(cc1OC)C1C(=O)c3cc(OS(C)(=O)=O)c(OC)cc3C1N(C)C2=O (stereo unspecified),7.12%

# Source: PubChem BioAssay AID493091 (Sanford-Burnham Center for Chemical Genomics, 2011)
